From PubChem BioAssay
The source made the active and inactive calls.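 Rule for the calls, unless noted: active = fluorescence slope after compound addition differing from the mean of all tested samples at 99.7% confidence, mostly higher but some lower; inactive = the rest.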

Assays:
[1] = inhibitors of TNFa-induced NFkB p65 translocation, primary screen, imaging, HUVEC, MLSMR starter and 10KST1 sets (AID 438;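 active = inhibition above 20% together with a positive visual image hit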;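 note: compound added about 3h40 before a 20 min TNFalpha stimulation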;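 for inhibition: signal is the nuclear over cytoplasmic p65 intensity ratio per well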); details: HUVEC TNFa-induced p65 nuclear translocation; cell count: measured here: nuclei count (cytotoxicity indicator), at 2.08 µM; inhibition: at 2 µM, stronger effect = higher value, 0% TNFa-plus-vehicle, 100% no-TNFa wells
[2] = inhibitors of mutant huntingtin aggregation, primary screen, imaging, exon1htt(103Q)mCFP cells, high-content imaging (AID 483;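 active = visual image review flags a hit and inhibition of aggregation exceeds 20%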;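 note: compound exposure lasted 3 days before fixation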;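 for nuclei count: percent of the per-plate median nuclei count of sample wells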); details: exon1htt(103Q)mCFP cell line, aggregate imaging, at 2 µM; inhibition of aggregation: stronger effect = higher value; nuclei count: measured here: cell count, toxicity
[3] = inhibitors of E-selectin induction by TNFa, primary screen, imaging, HUVEC, immunofluorescence, MLSMR starter and 10KST1 sets (AID 487;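 active = visually confirmed hit in the image check and inhibition above 20%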;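 for inhibition: signal is fraction of cell area covered by stained E-selectin grains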;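 for nuclei count: 100% = median nuclei count of all wells on the same plate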); details: HUVEC TNFalpha-induced E-selectin immunofluorescence imaging, at 2 µM; inhibition: stronger effect = higher value; nuclei count: measured here: cell number, toxicity
[4] = target: Voltage-gated potassium channel subunit beta-2 (Rattus norvegicus) (UniProt P62483); test: KvBeta enzyme negative modulators, primary screen, biochemical, NADPH fluorescence (AID 622;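 active = fluorescence slope higher than the sample average by over 3 SD, cut at about -0.22 in these data, passing the limit was not always enough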;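 note: slope of raw intensity against log time taken from 70 to 1610 s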); details: recombinant KvBeta, 4-cyanobenzaldehyde reduction, at 10 µM, stronger effect = higher value
[5] = target: Voltage-gated potassium channel subunit beta-2 (Rattus norvegicus) (UniProt P62483); test: KvBeta positive modulators, primary screen, biochemical, NADPH fluorescence (AID 623;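 active = NADPH fluorescence slope more negative than the mean of all samples by about 3 SD, 99.7% confidence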;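 note: fluorescence intensity change per second fitted from 20 to 320 s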); details: Recombinant KvBeta, NADPH fluorescence decrease slope, 10 min; at 10 µM; stronger effect = lower value
[6] = target: Muscarinic acetylcholine receptor M4 (Homo sapiens) (UniProt P08173); test: compounds altering M4/GIRK thallium flux, either direction, primary screen, M4 allosteric agonist project, cell-based, HEK293 M4/GIRK, BTC-AM (AID 625); details: at 10 µM, actives lie on both sides;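 note: thallium influx through GIRK channels coupled to M4 in HEK293 cells with BTC-AM dye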
Summary of the method: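 Material: M4/GIRK1/GIRK2 stable HEK293 cell line. Medium: pH 7.3 thallium assay buffer. Dosing: single compound concentration, 10 µM final. Schedule: 1 h dye loading, 2 min kinetic read. Measured by: kinetic fluorescence with BTC-AM dye. Read-out: post-addition slope, 15–24 s, of baseline-normalized fluorescence. Benchmarks: carbachol and DMSO controls.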

[7] = inhibitors of Sendai virus-induced IRF3 signaling, primary screen, TLR/RLR signaling modifier project, cell-based, Sendai virus stimulus, luciferase, 10K MLSCN set (AID 602276;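 active = inhibition at or above 50% at 10 µM; inactive = inhibition below 50%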;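 note: firefly luciferase from ISG56 promoter only with Renilla not read in this screen; 0% = Sendai virus plus DMSO and 100% = medium plus DMSO without virus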); details: HEK293 RL24 IRF3 luciferase reporter, at 10 µM, stronger effect = higher value
[8] = inhibitors of poly I:C-induced TLR3 signaling, primary screen, cell-based, poly I:C stimulus, luciferase, 10K MLSCN set (AID 602277;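 active = inhibition of the reporter signal at or above 50%; inactive = inhibition below 50%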); details: HEK293-TLR3 RL24 IRF3 luciferase reporter, at 10 µM, stronger effect = higher value

Chain of Muscarinic acetylcholine receptor M4 (Homo sapiens) (P08173 whole entry, looked up): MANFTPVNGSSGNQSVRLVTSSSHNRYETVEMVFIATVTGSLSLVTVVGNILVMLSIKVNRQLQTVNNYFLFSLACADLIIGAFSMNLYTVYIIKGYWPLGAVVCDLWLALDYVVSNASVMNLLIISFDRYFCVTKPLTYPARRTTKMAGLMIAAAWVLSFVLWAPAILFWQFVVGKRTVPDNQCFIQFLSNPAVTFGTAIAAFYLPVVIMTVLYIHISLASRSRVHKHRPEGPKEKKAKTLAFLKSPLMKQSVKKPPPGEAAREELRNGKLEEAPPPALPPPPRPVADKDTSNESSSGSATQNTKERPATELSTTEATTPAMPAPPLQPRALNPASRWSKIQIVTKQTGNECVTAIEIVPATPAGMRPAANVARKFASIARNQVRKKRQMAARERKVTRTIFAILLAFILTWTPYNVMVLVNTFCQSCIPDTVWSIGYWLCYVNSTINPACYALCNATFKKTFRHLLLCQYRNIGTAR
Chain of Voltage-gated potassium channel subunit beta-2 (Rattus norvegicus) (P62483 whole entry, looked up): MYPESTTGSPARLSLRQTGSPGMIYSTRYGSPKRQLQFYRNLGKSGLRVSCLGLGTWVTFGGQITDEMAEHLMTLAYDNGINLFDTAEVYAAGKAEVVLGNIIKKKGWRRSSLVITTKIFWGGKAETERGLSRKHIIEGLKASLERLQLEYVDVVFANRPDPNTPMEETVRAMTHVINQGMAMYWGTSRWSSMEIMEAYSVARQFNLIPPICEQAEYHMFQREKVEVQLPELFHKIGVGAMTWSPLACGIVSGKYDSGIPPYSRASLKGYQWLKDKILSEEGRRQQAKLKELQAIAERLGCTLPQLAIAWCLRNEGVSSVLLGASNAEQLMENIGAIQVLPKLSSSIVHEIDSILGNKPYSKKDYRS

Row | Compound | cell count [1] | inhibition [1] | inhibition of aggregation [2] | nuclei count [2] | inhibition [3] | nuclei count [3] | fluorescence slope [4] | NADPH fluorescence slope [5] | fluorescence slope [6] | inhibition [7] | inhibition [8]
1 | OCC#CCSc1nnc(-c2ccccc2Br)o1 | 390 | -5.2% (inactive) | -3.5% (inactive) | 110% | -111% (inactive) | 132% | -0.515 (inactive) | -0.000137 (inactive) | 0.00341 (inactive) | -9.39% (inactive) | -45.2% (inactive)
2 | N#CCc1nc(CSc2nc3ccccc3s2)cs1 | 347 | -4.4% (inactive) | -7.5% (inactive) | 98% | -27.5% (inactive) | 114% | -0.551 (inactive) | -2.5e-05 (inactive) | 0.0089 (inactive) | -24.2% (inactive) | -87.8% (inactive)
3 | CS(=O)(=O)N(CC(=O)N1CCN(c2cccc(Cl)c2)CC1)C1CCCCC1 | 645 | -6% (inactive) | 11% (inactive) | 87.4% | 8.8% (inactive) | 78.2% | -0.576 (inactive) | -4.3e-05 (inactive) | 0.00576 (inactive) | 2.97% (inactive) | 0.307% (inactive)
4 | Cc1cc(=O)n2[nH]c(COc3ccccc3)nc2n1 | 203 | -7.9% (inactive) | 31.3% (inactive) | 101% | -85.5% (inactive) | 91.6% | -0.531 (inactive) | -4.3e-05 (inactive) | 0.00471 (inactive) | 6.61% (inactive) | 14.8% (inactive)
5 | O=C(Nc1ccc(Cl)cc1C(=O)Nc1ccncc1)c1ccco1 | 393 | 2.1% (inactive) | -7.4% (inactive) | 81.3% | -148% (inactive) | 101% | -0.316 (inactive) | -1.2e-05 (inactive) | 0.00491 (inactive) | 18.3% (inactive) | 28.5% (inactive)
6 | Cc1ccc(Nc2nnns2)cc1C | 758 | 5% (inactive) | -5% (inactive) | 105% | -52.7% (inactive) | 116% | -0.58 (inactive) | 1.4e-05 (inactive) | 0.00717 (inactive) | 6.92% (inactive) | 7.21% (inactive)
7 | CC1CN(c2nc3ccccn3c(=O)c2/C=C(\C#N)S(=O)(=O)c2ccccc2)CC(C)O1 (stereo not drawn) | 570 | 8.1% (inactive) | 3.6% (inactive) | 98.6% | 56.6% (inactive) | 104% | -0.513 (inactive) | -0.000138 (inactive) | 0.00288 (inactive) | -1.56% (inactive) | -21.6% (inactive)
8 | COCc1cc(C)c2c(N)c(C#N)sc2n1 | 549 | 2.2% (inactive) | -26% (inactive) | 60.8% | 22.2% (inactive) | 108% | -0.324 (inactive) | 2.3e-06 (inactive) | 0.00504 (inactive) | -19.7% (inactive) | -33.5% (inactive)
9 | O=C1CC(c2cccc(Cl)c2)CC(O)=C1C=NCCCO (stereo not drawn) | 498 | -18.1% (inactive) | 0.4% (inactive) | 87.3% | 28.3% (inactive) | 98.3% | -0.393 (inactive) | 4.1e-05 (inactive) | 0.00604 (inactive) | 16.7% (inactive) | 20.9% (inactive)
10 | COC(=O)c1ccccc1NC(=O)c1cc(-c2ccc(OC)c(OC)c2)on1 | 443 | -28.4% (inactive) | -3.3% (inactive) | 104% | -29.1% (inactive) | 111% | -0.269 (inactive) | -3.4e-05 (inactive) | 0.00826 (inactive) | 3.07% (inactive) | 5.03% (inactive)
11 | c1ccc2c(c1)ccc1nnc(-c3ccc4c(c3)OCO4)n12 | 338 | -1.7% (inactive) | 18.1% (inactive) | 87.8% | -25.6% (inactive) | 108% | -0.58 (inactive) | 1.5e-05 (inactive) | 0.00599 (inactive) | -1.33% (inactive) | 25.4% (inactive)
12 | CCOc1ccc(-c2nnc(N(CC)C(=O)C3CCC3)s2)cc1 | 440 | 9.7% (inactive) | 3.2% (inactive) | 103% | -32% (inactive) | 111% | -0.461 (inactive) | 2e-05 (inactive) | 0.00526 (inactive) | -19.2% (inactive) | -80.4% (inactive)
13 | COC(=O)c1ccc(CSc2nc3ccccc3c(=O)n2Cc2ccco2)o1 | 414 | 2.6% (inactive) | -12.9% (inactive) | 111% | 1.8% (inactive) | 114% | -0.563 (inactive) | -1.4e-05 (inactive) | 0.00748 (inactive) | 6.37% (inactive) | -5.19% (inactive)
14 | O=C(CSc1ncnc2ccccc12)N1CCN(c2ccccc2)CC1 | 567 | -10.9% (inactive) | 10.5% (inactive) | 99.4% | 9.1% (inactive) | 108% | -0.47 (inactive) | 3.6e-05 (inactive) | 0.00572 (inactive) | 1.94% (inactive) | 15.7% (inactive)
15 | O=C(O)c1c[nH]c2ccc(S(=O)(=O)N3CCN(c4ccc(F)cc4)CC3)cc2c1=O | 423 | -1.1% (inactive) | 20.5% (inactive) | 87.5% | -183% (inactive) | 101% | -0.566 (inactive) | 2e-06 (inactive) | 0.00349 (inactive) | 1.85% (inactive) | 0.478% (inactive)
16 | O=C(c1cccn2c(=O)c3cc(Cl)ccc3nc12)N1CCOCC1 | 488 | -23.1% (inactive) | 10% (inactive) | 106% | -117% (inactive) | 140% | -0.027 (inactive) | 8.6e-06 (inactive) | 0.00457 (inactive) | 7.46% (inactive) | 19.6% (inactive)
17 | Cn1cnnc1Sc1nc2c(c(=O)n(C)c(=O)n2C)n1C | 613 | -33.7% (inactive) | 11.6% (inactive) | 90.4% | -50.7% (inactive) | 100% | -0.547 (inactive) | 2.3e-05 (inactive) | 0.00524 (inactive) | -1.17% (inactive) | 9.62% (inactive)
18 | Cc1ccc(-n2ncc3c(N4CCN(c5ccc(F)cc5)CC4)ncnc32)c(C)c1 | 514 | -6.8% (inactive) | 4.6% (inactive) | 83.4% | 32.4% (inactive) | 92.4% | -0.521 (inactive) | -0.000115 (inactive) | 0.00599 (inactive) | -19.8% (inactive) | -65.4% (inactive)
19 | Cc1ccc(C(=O)CSc2nnc(-c3cccnc3)n2N)cc1 | 614 | -20.3% (inactive) | -15.4% (inactive) | 89.2% | 5.4% (inactive) | 95.7% | -0.534 (inactive) | -5.6e-05 (inactive) | 0.00446 (inactive) | -0.185% (inactive) | 51.1% (active)
20 | CCN(CCNC(=O)C1CCN(S(=O)(=O)CC)CC1)c1ccccc1 | 446 | -14.7% (inactive) | 5.7% (inactive) | 86.2% | -93.7% (inactive) | 106% | -0.254 (inactive) | -2.8e-05 (inactive) | 0.00662 (inactive) | 15.8% (inactive) | 11.8% (inactive)
21 | COc1nc(OC)nc(N2CCC(C(=O)NC3CCCCCC3)CC2)n1 | 462 | 7.8% (inactive) | 6.7% (inactive) | 87.3% | -6% (inactive) | 110% | -0.469 (inactive) | 6.4e-05 (inactive) | 0.00646 (inactive) | -10% (inactive) | -8.66% (inactive)
22 | Cn1c(=O)c2c(nc(N3CCCCC3)n2CCSc2nc3ccccc3o2)n(C)c1=O | 248 | -3.6% (inactive) | 2.8% (inactive) | 71.3% | 28.4% (inactive) | 94.2% | -0.451 (inactive) | 4.5e-05 (inactive) | 0.00597 (inactive) | -13.5% (inactive) | -11.3% (inactive)
23 | Cc1ccc(O)c(C(=O)c2cc(C#N)c(=O)n(CC3CCCO3)c2)c1 (stereo not drawn) | 449 | -20.3% (inactive) | 33.7% (active) | 70.1% | 82.1% (active) | 53.1% | -0.561 (inactive) | -4.5e-05 (inactive) | 0.00669 (inactive) | 15% (inactive) | 24.8% (inactive)
24 | CC1CCN(S(=O)(=O)c2ccc(NC(=O)CSc3nnnn3C)cc2)CC1 | 289 | -5.4% (inactive) | -4.7% (inactive) | 107% | -1.6% (inactive) | 91.8% | -0.411 (inactive) | -3.1e-05 (inactive) | 0.00682 (inactive) | 10.9% (inactive) | 20.7% (inactive)
25 | C=CCSc1ncccc1C(=O)O | 709 | 6.9% (inactive) | -8.1% (inactive) | 108% | -36.4% (inactive) | 111% | -0.556 (inactive) | -6.2e-05 (inactive) | 0.00662 (inactive) | -12.7% (inactive) | -3.04% (inactive)
26 | Cc1cccc(NC(=O)CCn2ccnc2C)c1 | 628 | 1.2% (inactive) | -6.6% (inactive) | 96.8% | -65.9% (inactive) | 93% | -0.574 (inactive) | -5e-05 (inactive) | 0.00688 (inactive) | 10.5% (inactive) | 8.13% (inactive)
27 | O=C(COC(=O)Cc1cccc(C(F)(F)F)c1)NCC1CCCO1 (stereo not drawn) | 704 | 3.3% (inactive) | 3% (inactive) | 106% | -199% (inactive) | 134% | -0.497 (inactive) | -0.000214 (inactive) | 0.00505 (inactive) | -6.76% (inactive) | 2.06% (inactive)
28 | COc1ccc(NC(=O)CCNC(=O)Cn2ccc3ccccc3c2=O)c(OC)c1 | 707 | -8.4% (inactive) | 22.3% (inactive) | 101% | -39.3% (inactive) | 115% | -0.331 (inactive) | -5.9e-05 (inactive) | 0.00839 (inactive) | 14.4% (inactive) | 15.6% (inactive)
